We go through three molecules from paper PMC3319430 (Journal of Medicinal Chemistry, 2009).

The conditions of data set [1]: cited from earlier work.
The conditions of data set [2]: cited from earlier work. This is another data set of the same source.
Data set [3] deals with CFTR chloride conductance (Homo sapiens, UniProt P13569). As to the kind of experiment: Apical membrane chloride current. The class given is cell-based.
In data set [4] the test system is calcium-activated chloride channels. As to the kind of experiment: UTP-induced chloride current in cystic fibrosis. The format is cell-based, human. Particulars: 10 or 20 µM. The essentials: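 Short-circuit current in cystic fibrosis human bronchial epithelial cells on inserts in Ussing chambers. Krebs-bicarbonate solution on both sides, gassed with 5% CO2 in air, 37 °C. ENaC was blocked with 10 µM amiloride. Calcium-activated chloride channels were stimulated with 100 µM UTP, and test compound was added.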

In data set [5] the target is human wild-type CFTR (Homo sapiens, UniProt P13569). Description: Whole-cell patch-clamp in CFTR-expressing FRT cells. The format is cell-based. To be noted: 500 nM; ±100 mV. Background: The patch-clamp technique gives a direct electrical read-out from membranes.
The target in data set [6] is T1, CFTR (Homo sapiens, UniProt P13569). Description: Cell-attached single-channel patch-clamp recordings of CFTR. The format is cell-based. Particulars: 1 µM.
In data set [7] the test system is renal cysts in E13.5 embryonic kidneys. As to the kind of experiment: Embryonic kidney organ culture model of polycystic kidney disease. On the set-up: species or system mouse. The essentials:
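Metanephroi from E13.5 mouse embryos, on porous inserts in DMEM/Ham's F-12 with glutamine, HEPES, insulin, transferrin, selenium, prostaglandin E, T3 and antibiotics, 37 °C humidified CO2. Medium with 100 µM 8-Br-cAMP ± test compound replaced every 12 h. For preformed cysts, compound was added at day 3 of 8-Br-cAMP. Transmitted-light images were taken, and % cyst area = total cyst area/total kidney area; 6–8 kidneys.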

Data set [8] has as its target T1, CFTR. Description: Fluorescence platereader assay of CFTR-mediated iodide influx. The format is cell-based. Particulars: result in words. The essentials:
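FRT cells co-expressing human wild-type CFTR and YFP-H148Q halide sensor, assayed 48 h after plating at confluence. After PBS washes, cells were activated with 5 µM forskolin, 100 µM IBMX and 25 µM apigenin. Test compound was added 5 min later, 25 µM final, for 15 min. Fluorescence was read 2 s baseline, then 10 s after iodide-for-chloride PBS addition. Initial influx rate was fitted by nonlinear regression.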

T1 sequence (P13569 whole entry): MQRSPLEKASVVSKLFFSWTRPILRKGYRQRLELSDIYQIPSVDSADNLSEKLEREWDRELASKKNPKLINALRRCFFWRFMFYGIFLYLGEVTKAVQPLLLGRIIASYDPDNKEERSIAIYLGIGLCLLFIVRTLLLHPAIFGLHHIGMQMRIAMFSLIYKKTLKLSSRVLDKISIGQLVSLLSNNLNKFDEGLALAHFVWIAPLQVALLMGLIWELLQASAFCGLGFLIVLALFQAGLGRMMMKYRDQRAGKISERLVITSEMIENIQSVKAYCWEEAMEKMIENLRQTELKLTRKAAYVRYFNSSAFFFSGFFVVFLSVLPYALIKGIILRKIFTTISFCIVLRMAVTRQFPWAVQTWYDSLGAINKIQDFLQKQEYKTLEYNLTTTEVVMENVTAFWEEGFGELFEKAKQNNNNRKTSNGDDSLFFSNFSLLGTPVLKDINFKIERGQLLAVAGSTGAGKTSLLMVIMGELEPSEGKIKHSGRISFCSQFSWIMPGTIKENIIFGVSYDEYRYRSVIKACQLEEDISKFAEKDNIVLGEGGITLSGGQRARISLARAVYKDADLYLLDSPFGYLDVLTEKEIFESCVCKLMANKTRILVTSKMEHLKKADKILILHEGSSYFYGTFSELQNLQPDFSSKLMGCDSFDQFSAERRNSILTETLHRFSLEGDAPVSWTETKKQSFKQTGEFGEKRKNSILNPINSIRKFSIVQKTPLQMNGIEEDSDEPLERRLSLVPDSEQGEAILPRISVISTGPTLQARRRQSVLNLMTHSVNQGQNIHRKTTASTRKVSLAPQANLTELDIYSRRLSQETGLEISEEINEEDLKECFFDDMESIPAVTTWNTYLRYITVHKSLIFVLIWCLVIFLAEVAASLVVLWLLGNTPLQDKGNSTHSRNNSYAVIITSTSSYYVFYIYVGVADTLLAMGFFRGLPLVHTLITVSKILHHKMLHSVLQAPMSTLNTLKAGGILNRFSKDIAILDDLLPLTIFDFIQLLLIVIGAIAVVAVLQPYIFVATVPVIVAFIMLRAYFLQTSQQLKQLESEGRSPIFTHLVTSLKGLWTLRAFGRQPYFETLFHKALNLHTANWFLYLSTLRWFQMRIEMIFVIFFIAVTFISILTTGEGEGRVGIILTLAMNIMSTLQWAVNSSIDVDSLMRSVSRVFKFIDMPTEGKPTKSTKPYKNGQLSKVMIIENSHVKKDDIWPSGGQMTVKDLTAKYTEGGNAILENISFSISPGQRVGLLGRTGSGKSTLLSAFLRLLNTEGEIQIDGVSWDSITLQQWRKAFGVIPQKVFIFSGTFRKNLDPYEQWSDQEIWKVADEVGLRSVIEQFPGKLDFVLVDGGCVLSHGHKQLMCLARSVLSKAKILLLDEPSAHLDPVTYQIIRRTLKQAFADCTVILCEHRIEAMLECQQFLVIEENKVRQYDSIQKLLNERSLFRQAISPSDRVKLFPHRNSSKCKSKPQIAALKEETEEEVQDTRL
Chain of CFTR chloride conductance (P13569 whole entry): as above
Chain of human wild-type CFTR (P13569 whole entry): as above

In the case of `O=C(O)c1ccc(/C=C2\SC(=S)N(c3cccc(C(F)(F)F)c3)C2=O)cc1` [CFTRinh-172], the Aqueous solubility result in data set [1] was “low aqueous solubility”. The Toxicity entry in data set [2] is recorded as “low toxicity”.

As for `Cc1ccc(C2Nc3ccccc3-n3c(-c4ccccc4)c4c(=O)n(C)c(=O)n(C)c4c32)o1` (stereo not shown) [PPQ-102, 7,9-Dimethyl-11-phenyl-6-(5-methylfuran-2-yl)-5,6-dihydropyrimido[4′,5′-3,4]pyrrolo[1,2-a]quinoxaline-8,10-(7H,9H)-dione], the Reversibility of inhibition entry in data set [3] (30 min incubation with 2 µM followed by 10 min washout) is “complete restoration of CFTR chloride current”. The “Potency with apigenin or IBMX as agonists compared to CPT-cAMP” value in data set [3] (apigenin (100 µM) or IBMX (100 µM)) is given as “mildly reduced”. The “Inhibition of UTP-induced chloride currents” value in data set [4] is “little inhibition”. Further, the “CFTR current-voltage relationship after addition” value in data set [5] is “remained linear”. In data set [6], the “Mean channel closed time” value is recorded as “greatly increased” and the “Mean channel open time” value is reported as “did not significantly change”. Besides, the Unitary conductance result in data set [6] (+80 mV) was “did not change”. The “Channel open probability (Po)” value in data set [6] (forskolin 10 µM and IBMX 100 µM, control 0.50 ± 0.04) worked out at 0.14 ± 0.03. Also, in data set [7] (0.5 µM, 100 µM 8-Br-cAMP, 4 days in culture), the “Inhibition of cyst formation (percentage area occupied by cysts)” value is given as more than 60%. Further, in data set [7] (2.5 µM removed after 3 days, 8-Br-cAMP continued), the “Reversibility of cyst inhibition” value is reported as “reversible”. For the same molecule, the “Size of preformed cysts” value in data set [7] (5 µM added at day 3 of 8-Br-cAMP, over 1 and 2 days) is listed as “remarkable reduction in cyst size”. Moreover, in data set [7] (2.5 and 5 µM, 100 µM 8-Br-cAMP, 4 days), the “Cysts at 2.5 and 5 µM” value is on record as “near complete absence of cysts”. In addition, the Kidney growth result in data set [7] (in culture medium) is listed as “did not affect kidney growth”.

Consider `Cc1ccc(C(=O)Nc2ccccc2-n2cc3c(c2-c2ccccc2)c(=O)n(C)c(=O)n3C)o1` [PPQ-102b, N-(2-(1,3-Dimethyl-2,4-dioxo-5-phenyl-3,4-dihydro-1H-pyrrolo[3,4-d]pyrimidin-6(2H)-yl)phenyl)-5-methylfuran-2-carboxamide], for which the CFTR inhibition activity entry in data set [8] is on record as “abolished CFTR inhibition activity”.
